Assay results reported in ChEMBL document CHEMBL1149321, “Synthesis, radiosynthesis, and biological evaluation of carbon-11 and iodine-123 labeled 2beta-carbomethoxy-3beta-[4'-((Z)-2-haloethenyl)phenyl]tropanes: candidate radioligands for in vivo imaging of the serotonin transporter” (J Med Chem, 2004).

What was measured:
Rattus norvegicus [1] = assay: Distribution of the radio labelled compound in cerebellum of rat brain after intravenous administration in presence of RTI-113 after 60 min; format: ADME, organism-based; conditions: in vivo, 1 h
Method in brief: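 Male Sprague–Dawley rats (200–250 g), ketamine/xylazine anesthesia, tail-vein cannula. Blocker (4 mg/kg) or nothing given 15 min before iv [123I]ZIET in 10% ethanol/saline. Killed 60 min post-tracer.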

Rattus norvegicus [2] = assay: Distribution of the radio labelled compound in hippocampus of rat brain after intravenous administration in presence of citalopram after 60 min; format: ADME, organism-based; conditions: in vivo, 1 h
Method in brief: (§1)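 Male Sprague–Dawley rats (200–250 g) under ketamine/xylazine anaesthesia with tail-vein cannulas. Blocker or none given 15 min before ~20 μCi [123I] tracer iv in 0.2 mL 10% ethanol/saline; blocker dose 4 mg/kg.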

Rattus norvegicus [3] = assay: Distribution of the radio labelled compound in hippocampus of rat brain after intravenous administration in presence of reboxetine after 60 min; format: ADME, organism-based; conditions: in vivo, 1 h; method in brief: as §1
Rattus norvegicus [4] = assay: Distribution in rest of rat brain after intravenous administration by using [123I]ZIET after 5 min; format: ADME, organism-based; conditions: in vivo
Method in brief: (§2)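 Male Sprague–Dawley rats (200–250 g), fed ad libitum, given ~20 μCi radiotracer iv via tail-vein cannula in 0.2 mL 10% ethanol/saline under ketamine/xylazine im anesthesia. Killed at 5, 30, 60 or 120 min (n = 5; n = 4 at 120 min). Brain regions dissected, weighed, gamma-counted with dose standards, decay-corrected; mean %ID/g ± SE.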

Rattus norvegicus [5] = assay: Distribution in thyroid of rat brain after intravenous administration by using [123I]ZIET after 30 min; format: ADME, organism-based, Thyroid gland; conditions: in vivo, 0.5 h; method in brief: as §2
Rattus norvegicus [6] = assay: Distribution in hypothalamus of rat brain after intravenous administration by using [123I]ZIET after 120 min; format: ADME, organism-based; conditions: in vivo, 2 h; method in brief: as §2
Rattus norvegicus [7] = assay: Distribution of the radio labelled compound in rest of rat brain after intravenous administration in presence of reboxetine after 60 min; format: ADME, organism-based; conditions: in vivo, 1 h; method in brief: as §1
Rattus norvegicus [8] = assay: Distribution of the radio labelled compound in striatum of rat brain after intravenous administration in absence of blocker after 60 min; format: ADME, organism-based; conditions: in vivo, 1 h; method in brief: as §1
Rattus norvegicus [9] = assay: Distribution in blood of rat brain after intravenous administration by using [123I]ZIET after 5 min; format: ADME, organism-based; conditions: in vivo; method in brief: as §2
Rattus norvegicus [10] = assay: Distribution in cerebellum of rat brain after intravenous administration by using [123I]ZIET after 120 min; format: ADME, organism-based; conditions: in vivo, 2 h; method in brief: as §2
Rattus norvegicus [11] = assay: Distribution in cerebellum of rat brain after intravenous administration by using [123I]ZIET after 5 min; format: ADME, organism-based; conditions: in vivo; method in brief: as §2
Rattus norvegicus [12] = assay: Distribution in frontal cortex of rat brain after intravenous administration by using [123I]ZIET after 60 min; format: ADME, organism-based; conditions: in vivo, 1 h; method in brief: as §2
Rattus norvegicus [13] = assay: Distribution in hippocampus of rat brain after intravenous administration by using [123I]ZIET after 120 min; format: ADME, organism-based; conditions: in vivo, 2 h; method in brief: as §2
[14] = Ratio of radioactivity in frontal cortex of rat brain to that of rat cerebellum after intravenous administration after 5 min; format: functional
Method in brief: (§3)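 Male Sprague–Dawley rats (200–250 g) given ~20 μCi [123I] tracer iv in 0.2 mL 10% ethanol/saline under ketamine/xylazine; killed at 5, 30, 60, 120 min (n = 5; n = 4 at 120 min). Brain regions dissected, gamma counted, decay-corrected to %ID/g; regional uptake divided by cerebellum.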

[15] = Ratio of radioactivity in hypothalamus of rat brain to that of rat cerebellum after intravenous administration after 30 min; format: functional; method in brief: as §3
[16] = Ratio of radioactivity in hypothalamus of rat brain to that of rat cerebellum after intravenous administration after 5 min; format: functional; method in brief: as §3
[17] = Ratio of radioactivity in occipital cortex of rat brain to that of rat cerebellum after intravenous administration after 120 min; format: functional; method in brief: as §3
[18] = Ratio of radioactivity in rest of rat brain to that of rat cerebellum after intravenous administration after 60 min; format: functional; method in brief: as §3
[19] = Ratio of radioactivity in striatum of rat brain to that of rat cerebellum after intravenous administration after 30 min; format: functional; method in brief: as §3
[20] = Ratio of radioactivity in hypothalamus of rat brain to that of rat cerebellum after intravenous administration after 120 min; format: functional; method in brief: as §3

Q: Which Activity (Rattus norvegicus [1]) does the source give for `COC(=O)C1C(c2ccc(/C=C\[123I])cc2)CC2CCC1N2C` (stereo not given) here?
A: 0.13

Q: And the Activity (Rattus norvegicus [2])?
A: 0.17

Q: What about the Activity (Rattus norvegicus [3]) of the same compound?
A: 0.41

Q: What about the Activity (Rattus norvegicus [4]) of the same compound?
A: 0.38

Q: And the Activity (Rattus norvegicus [5])?
A: 0.74

Q: What about the Activity (Rattus norvegicus [6]) of the same compound?
A: 0.6

Q: And the Activity (Rattus norvegicus [7])?
A: 0.34

Q: And the Activity (Rattus norvegicus [8])?
A: 0.42

Q: And the Activity (Rattus norvegicus [9])?
A: 0.45

Q: What about the Activity (Rattus norvegicus [10]) of the same compound?
A: 0.14

Q: What about the Activity (Rattus norvegicus [11]) of the same compound?
A: 0.34

Q: What about the Activity (Rattus norvegicus [12]) of the same compound?
A: 0.71

Q: And the Activity (Rattus norvegicus [13])?
A: 0.47

Q: And the Ratio [14]?
A: 1.3

Q: And the Ratio [15]?
A: 1.6

Q: What about the Ratio [16] of the same compound?
A: 1.1

Q: What about the Ratio [17] of the same compound?
A: 3

Q: What about the Ratio [18] of the same compound?
A: 2

Q: What about the Ratio [19] of the same compound?
A: 1.8

Q: What about the Ratio [20] of the same compound?
A: 4.3
